Experimental data from ChEMBL document CHEMBL4261516, “Design, synthesis and pharmacological evaluation of new 2-oxo-quinoline derivatives containing α-aminophosphonates as potential antitumor agents” (Medchemcomm, 2017).

These compounds were tested on L02 (assay: Cytotoxicity against human HL-7702 cells after 48 hrs by MTT assay). Conditions: L02, 48 h.
Format: cell-based
Outline: (§1)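 HepG2, SK-OV-3, NCI-H460 and HL 7702 lines grown as monolayers in DMEM with 10% FBS plus penicillin/streptomycin at 37 °C, 5% CO2. Exponentially growing cells were seeded and exposed to the indicated concentrations for 48 h. MTT was then added for 4 h at 37 °C, formazan was dissolved in DMSO, and OD was read at 490 nm. Each concentration was run in triplicate wells, with three independent runs per line.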
In the case of `COc1ccc2[nH]c(=O)c(C=O)cc2c1`, the IC50 is reported as > 100 µM. With `O=Cc1cc2ccccc2[nH]c1=O` the IC50 was > 100 µM. For `CCOP(=O)(OCC)C(Nc1ccccc1)c1cc2ccccc2[nH]c1=O` (configuration not stated), the IC50 was > 100 µM. `CCOP(=O)(OCC)C(Nc1ccc(C)cc1)c1cc2ccccc2[nH]c1=O` (configuration not stated) was tested, and the IC50 was > 100 µM. In the case of `CCOP(=O)(OCC)C(Nc1ccccc1)c1cc2cc3c(cc2[nH]c1=O)OCO3` (configuration not stated), the IC50 is reported as > 100 µM. In the case of `CCOP(=O)(OCC)C(Nc1ccc(F)cc1)c1cc2cc3c(cc2[nH]c1=O)OCO3` (configuration not stated), the IC50 is reported as > 100 µM. In the case of `CCOP(=O)(OCC)C(Nc1ccc([N+](=O)[O-])cc1)c1cc2ccccc2[nH]c1=O` (configuration not stated), the IC50 is reported as > 100 µM. With `CCOP(=O)(OCC)C(Nc1ccc(C)cc1)c1cc2cc3c(cc2[nH]c1=O)OCO3` (configuration not stated) the IC50 was > 100 µM. `CCOP(=O)(Cc1ccc(/N=C/c2cc3cc(OC)ccc3[nH]c2=O)cc1)OCC` was tested, and the IC50 was > 100 µM. For `CCOP(=O)(Cc1ccc(/N=C/c2cc3cc4c(cc3[nH]c2=O)OCO4)cc1)OCC`, the IC50 was > 100 µM. `CCCCNC(c1cc2cc3c(cc2[nH]c1=O)OCO3)P(=O)(OCC)OCC` (configuration not stated) was tested, and the IC50 was > 100 µM. With `CCCCNC(c1cc2cc(OC)ccc2[nH]c1=O)P(=O)(OCC)OCC` (configuration not stated) the IC50 was > 100 µM. With `CCOP(=O)(OCC)C(Nc1ccc(C)cc1)c1cc2cc(C)ccc2[nH]c1=O` (configuration not stated) the IC50 was > 100 µM. For `CCOP(=O)(OCC)C(Nc1cccc(C)c1)c1cc2cc(C)ccc2[nH]c1=O` (configuration not stated), the IC50 was > 100 µM. For `CCCCNC(c1cc2ccccc2[nH]c1=O)P(=O)(OCC)OCC` (configuration not stated), the IC50 was > 100 µM. For `CCOP(=O)(OCC)C(Nc1ccc(F)cc1)c1cc2ccccc2[nH]c1=O` (configuration not stated), the IC50 was > 100 µM. `O=Cc1cc2cc3c(cc2[nH]c1=O)OCO3` was tested, and the IC50 was > 100 µM. In the case of `CCOP(=O)(Cc1ccc(/N=C/c2cc3ccccc3[nH]c2=O)cc1)OCC`, the IC50 is reported as > 100 µM.

The compounds below were run on SK-OV-3 (assay: Cytotoxicity against human SKOV3 cells after 48 hrs by MTT assay). Conditions: SK-OV-3, 48 h.
Format: functional, cell-based
Outline: as §1
`COc1ccc2[nH]c(=O)c(C=O)cc2c1` was tested, and the IC50 was > 200 µM. For `O=Cc1cc2ccccc2[nH]c1=O`, the IC50 was > 200 µM. `CCOP(=O)(OCC)C(Nc1ccccc1)c1cc2ccccc2[nH]c1=O` (configuration not stated) showed an IC50 of 54.1 µM. `CCOP(=O)(OCC)C(Nc1ccc(C)cc1)c1cc2ccccc2[nH]c1=O` (configuration not stated) was tested, and the IC50 was 66.8 µM. In the case of `CCOP(=O)(OCC)C(Nc1ccccc1)c1cc2cc3c(cc2[nH]c1=O)OCO3` (configuration not stated), the IC50 is reported as 65 µM. `CCOP(=O)(OCC)C(Nc1ccc(F)cc1)c1cc2cc3c(cc2[nH]c1=O)OCO3` (configuration not stated) gave an IC50 of 26.2 µM. `CCOP(=O)(OCC)C(Nc1ccc([N+](=O)[O-])cc1)c1cc2ccccc2[nH]c1=O` (configuration not stated) was tested, and the IC50 was 30 µM. Compound `CCOP(=O)(OCC)C(Nc1ccc(C)cc1)c1cc2cc3c(cc2[nH]c1=O)OCO3` (configuration not stated) has an IC50 of 48.9 µM. `CCOP(=O)(Cc1ccc(/N=C/c2cc3cc(OC)ccc3[nH]c2=O)cc1)OCC` was tested, and the IC50 was 53 µM. With `CCOP(=O)(Cc1ccc(/N=C/c2cc3cc4c(cc3[nH]c2=O)OCO4)cc1)OCC` the IC50 was 47.9 µM. For `CCCCNC(c1cc2cc3c(cc2[nH]c1=O)OCO3)P(=O)(OCC)OCC` (configuration not stated), the IC50 was 37.2 µM. Work on `CCCCNC(c1cc2cc(OC)ccc2[nH]c1=O)P(=O)(OCC)OCC` (configuration not stated) yielded an IC50 of 58.2 µM. Work on `CCOP(=O)(OCC)C(Nc1ccc(C)cc1)c1cc2cc(C)ccc2[nH]c1=O` (configuration not stated) yielded an IC50 of 37.2 µM. For `CCOP(=O)(OCC)C(Nc1cccc(C)c1)c1cc2cc(C)ccc2[nH]c1=O` (configuration not stated), the IC50 was 342 µM. With `CCCCNC(c1cc2ccccc2[nH]c1=O)P(=O)(OCC)OCC` (configuration not stated) the IC50 was 38.3 µM. `CCOP(=O)(OCC)C(Nc1ccc(F)cc1)c1cc2ccccc2[nH]c1=O` (configuration not stated) showed an IC50 of 41 µM. With `O=Cc1cc2cc3c(cc2[nH]c1=O)OCO3` the IC50 was > 200 µM. `CCOP(=O)(Cc1ccc(/N=C/c2cc3ccccc3[nH]c2=O)cc1)OCC` gave an IC50 of 36 µM.

What follows are compounds tested on HepG2 (assay: Cytotoxicity against human HepG2 cells after 48 hrs by MTT assay). Conditions: HepG2, 48 h.
Format: functional, cell-based
Outline: as §1
`COc1ccc2[nH]c(=O)c(C=O)cc2c1` was tested, and the IC50 was > 200 µM. For `O=Cc1cc2ccccc2[nH]c1=O`, the IC50 was > 200 µM. `CCOP(=O)(OCC)C(Nc1ccccc1)c1cc2ccccc2[nH]c1=O` (configuration not stated) was tested, and the IC50 was 46.3 µM. `CCOP(=O)(OCC)C(Nc1ccc(C)cc1)c1cc2ccccc2[nH]c1=O` (configuration not stated) showed an IC50 of 67.3 µM. `CCOP(=O)(OCC)C(Nc1ccccc1)c1cc2cc3c(cc2[nH]c1=O)OCO3` (configuration not stated) was tested, and the IC50 was 45.2 µM. For `CCOP(=O)(OCC)C(Nc1ccc(F)cc1)c1cc2cc3c(cc2[nH]c1=O)OCO3` (configuration not stated), the IC50 was 38 µM. `CCOP(=O)(OCC)C(Nc1ccc([N+](=O)[O-])cc1)c1cc2ccccc2[nH]c1=O` (configuration not stated) showed an IC50 of 75.2 µM. With `CCOP(=O)(OCC)C(Nc1ccc(C)cc1)c1cc2cc3c(cc2[nH]c1=O)OCO3` (configuration not stated) the IC50 was 43.1 µM. Compound `CCOP(=O)(Cc1ccc(/N=C/c2cc3cc(OC)ccc3[nH]c2=O)cc1)OCC` has an IC50 of 17.3 µM. `CCOP(=O)(Cc1ccc(/N=C/c2cc3cc4c(cc3[nH]c2=O)OCO4)cc1)OCC` showed an IC50 of 28.9 µM. With `CCCCNC(c1cc2cc3c(cc2[nH]c1=O)OCO3)P(=O)(OCC)OCC` (configuration not stated) the IC50 was 46.3 µM. Compound `CCCCNC(c1cc2cc(OC)ccc2[nH]c1=O)P(=O)(OCC)OCC` (configuration not stated) has an IC50 of 43.2 µM. Work on `CCOP(=O)(OCC)C(Nc1ccc(C)cc1)c1cc2cc(C)ccc2[nH]c1=O` (configuration not stated) yielded an IC50 of 37.6 µM. In the case of `CCOP(=O)(OCC)C(Nc1cccc(C)c1)c1cc2cc(C)ccc2[nH]c1=O` (configuration not stated), the IC50 is reported as 46 µM. `CCCCNC(c1cc2ccccc2[nH]c1=O)P(=O)(OCC)OCC` (configuration not stated) was tested, and the IC50 was 61.4 µM. With `CCOP(=O)(OCC)C(Nc1ccc(F)cc1)c1cc2ccccc2[nH]c1=O` (configuration not stated) the IC50 was 37.2 µM. `O=Cc1cc2cc3c(cc2[nH]c1=O)OCO3` was tested, and the IC50 was > 200 µM. For `CCOP(=O)(Cc1ccc(/N=C/c2cc3ccccc3[nH]c2=O)cc1)OCC`, the IC50 was 17.9 µM.

The compounds below were run on NCI-H460 (assay: Cytotoxicity against human NCI-H460 cells after 48 hrs by MTT assay). Conditions: NCI-H460, 48 h.
Format: functional, cell-based
Outline: as §1
In the case of `COc1ccc2[nH]c(=O)c(C=O)cc2c1`, the IC50 is reported as > 200 µM. For `O=Cc1cc2ccccc2[nH]c1=O`, the IC50 was > 200 µM. With `CCOP(=O)(OCC)C(Nc1ccccc1)c1cc2ccccc2[nH]c1=O` (configuration not stated) the IC50 was > 100 µM. For `CCOP(=O)(OCC)C(Nc1ccc(C)cc1)c1cc2ccccc2[nH]c1=O` (configuration not stated), the IC50 was > 100 µM. With `CCOP(=O)(OCC)C(Nc1ccccc1)c1cc2cc3c(cc2[nH]c1=O)OCO3` (configuration not stated) the IC50 was > 100 µM. Work on `CCOP(=O)(OCC)C(Nc1ccc(F)cc1)c1cc2cc3c(cc2[nH]c1=O)OCO3` (configuration not stated) yielded an IC50 of 59.6 µM. `CCOP(=O)(OCC)C(Nc1ccc([N+](=O)[O-])cc1)c1cc2ccccc2[nH]c1=O` (configuration not stated) was tested, and the IC50 was > 100 µM. In the case of `CCOP(=O)(OCC)C(Nc1ccc(C)cc1)c1cc2cc3c(cc2[nH]c1=O)OCO3` (configuration not stated), the IC50 is reported as > 100 µM. With `CCOP(=O)(Cc1ccc(/N=C/c2cc3cc(OC)ccc3[nH]c2=O)cc1)OCC` the IC50 was > 100 µM. In the case of `CCOP(=O)(Cc1ccc(/N=C/c2cc3cc4c(cc3[nH]c2=O)OCO4)cc1)OCC`, the IC50 is reported as > 100 µM. For `CCCCNC(c1cc2cc3c(cc2[nH]c1=O)OCO3)P(=O)(OCC)OCC` (configuration not stated), the IC50 was 47.9 µM. In the case of `CCCCNC(c1cc2cc(OC)ccc2[nH]c1=O)P(=O)(OCC)OCC` (configuration not stated), the IC50 is reported as > 100 µM. For `CCOP(=O)(OCC)C(Nc1ccc(C)cc1)c1cc2cc(C)ccc2[nH]c1=O` (configuration not stated), the IC50 was > 100 µM. `CCOP(=O)(OCC)C(Nc1cccc(C)c1)c1cc2cc(C)ccc2[nH]c1=O` (configuration not stated) was tested, and the IC50 was > 100 µM. `CCCCNC(c1cc2ccccc2[nH]c1=O)P(=O)(OCC)OCC` (configuration not stated) was tested, and the IC50 was > 100 µM. `CCOP(=O)(OCC)C(Nc1ccc(F)cc1)c1cc2ccccc2[nH]c1=O` (configuration not stated) was tested, and the IC50 was > 100 µM. `O=Cc1cc2cc3c(cc2[nH]c1=O)OCO3` was tested, and the IC50 was > 200 µM. With `CCOP(=O)(Cc1ccc(/N=C/c2cc3ccccc3[nH]c2=O)cc1)OCC` the IC50 was 57.9 µM.
